Source: ChEMBL document CHEMBL1126775, “A pharmacological, crystallographic, and quantum chemical study of new inotropic agents” (J Med Chem, 1993)
Several values for one entry are separate records, joined by “and”; a condition that tells them apart may be missing. Identical values can stand only once.

Tests used:
Cavia porcellus [1] = organism: Cavia porcellus; experiment: Inotropic response in electrically driven left atrium from reserpine-treated guinea pig with VER (10 e-7) at the concentration of 2 x 10 e-3 M; assay type: functional, Cardiac atrium
How it was run: (§1)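 Left atrium from reserpine-treated guinea pigs (2 mg/kg ip, 48 and 24 h prior; tyramine 2 μg/mL check), paced at 1.5 Hz with 3-ms pulses. Verapamil 0.1 μM added 10 min before cumulative agent additions (5 min each), after 90 min equilibration. Isometric developed tension as % increase over control; seven assays from seven experiments.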

Cavia porcellus [2] = organism: Cavia porcellus; experiment: Inotropic response in electrically driven left atrium from reserpine-treated guinea pig with ADA (2 units/ml) at the concentration of 10 e-4 M; assay type: functional, Cardiac atrium
How it was run: (§2)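 Reserpinized guinea pigs (2 mg/kg ip, 48 and 24 h before death), tyramine-unresponsive atria. Electrically driven left atrium (1.5 Hz, 3-ms pulses, 0.5 g load) preincubated 20 min with adenosine deaminase after 90 min equilibration. Agents added cumulatively, 5 min per concentration. Developed tension recorded isometrically, % increase over control or % inhibition; six assays from six experiments, Student's t test.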

Cavia porcellus [3] = organism: Cavia porcellus; experiment: Effect on frequency rate of spontaneously beating atria from reserpine treated guinea pigs at the concentration of 10 e-5 M; assay type: functional
Cavia porcellus [4] = organism: Cavia porcellus; experiment: Inotropic effect in electrically driven left atrium from reserpine-treated guinea pig without 8-phenyl theophylline at the concentration of 10 e-3 M; assay type: functional, Cardiac atrium
How it was run: (§3)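 Paced left atrium from reserpine-pretreated, tyramine-unresponsive guinea pigs (0.5 g load, 1.5 Hz, 3-ms pulses). Cumulative additions of agent, 5 min each, with no 8-phenyltheophylline present. Developed tension as % increase over control. Mean ± SEM of six assays from six experiments; Student's t test against the 8-phenyltheophylline-treated preparations.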

Cavia porcellus [5] = organism: Cavia porcellus; experiment: Inotropic response in electrically driven left atrium from reserpine-treated guinea pig without VER at the concentration of 10 e-3 M; assay type: functional, Cardiac atrium
How it was run: (§4)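 Control arm without verapamil: left atrium from reserpinized guinea pigs (2 mg/kg ip, 48 and 24 h before), tyramine-unresponsive, paced at 1.5 Hz (3-ms pulses). Agents added cumulatively after 90 min equilibration, recorded 5 min each. Isometric developed tension as % increase over control; seven assays from seven experiments.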

Cavia porcellus [6] = organism: Cavia porcellus; experiment: Inotropic response in electrically driven left atrium from reserpine-treated guinea pig with ADA (2 units/ml) at the concentration of 10 e-3 M; assay type: functional, Cardiac atrium; how it was run: as §2
Cavia porcellus [7] = organism: Cavia porcellus; experiment: Inotropic effect in electrically driven left atrium from reserpine-treated guinea pig at the concentration of 10 e-3 M; assay type: functional, Cardiac atrium
How it was run: (§5)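 Atria from reserpine-pretreated guinea pigs (2 mg/kg ip, 48 and 24 h), tyramine-unresponsive only. Left atrium loaded 0.5 g, paced at 1.5 Hz with 3-ms square pulses at 10–20% above threshold. Equilibrated 90 min. Agents added cumulatively, 5 min per concentration. Isometric developed tension expressed as % increase over control.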

Cavia porcellus [8] = organism: Cavia porcellus; experiment: Inotropic effect in electrically driven left atrium from reserpine-treated guinea pig without 8-phenyl theophylline at the concentration of 10 e-5 M; assay type: functional, Cardiac atrium; how it was run: as §3
Cavia porcellus [9] = organism: Cavia porcellus; experiment: Inotropic effect in electrically driven left atrium from reserpine-treated guinea pig at the concentration of 5 x 10 e-5 M; assay type: functional, Cardiac atrium; how it was run: as §5
Cavia porcellus [10] = organism: Cavia porcellus; experiment: Inotropic response in electrically driven left atrium from reserpine-treated guinea pig with ADA (2 units/ml) at the concentration of 5 x 10 e-5 M; assay type: functional, Cardiac atrium; how it was run: as §2
Cavia porcellus [11] = organism: Cavia porcellus; experiment: Effect on frequency rate of spontaneously beating atria from reserpine treated guinea pigs at the concentration of 10 e-4 M; assay type: functional
Cavia porcellus [12] = organism: Cavia porcellus; experiment: Effect on frequency rate of spontaneously beating atria from reserpine treated guinea pigs at the concentration of 2 x 10 e-3 M; assay type: functional
Cavia porcellus [13] = organism: Cavia porcellus; experiment: Effect on frequency rate of spontaneously beating atria from reserpine treated guinea pigs at the concentration of 5 x 10 e-4 M; assay type: functional
Cavia porcellus [14] = organism: Cavia porcellus; experiment: Effect on contractile force of spontaneously beating atria from reserpine treated guinea pigs at the concentration of 10 e-5 M; assay type: functional
Cavia porcellus [15] = organism: Cavia porcellus; experiment: Effect on contractile force of spontaneously beating atria from reserpine treated guinea pigs at the concentration of 10 e-4 M; assay type: functional
Cavia porcellus [16] = organism: Cavia porcellus; experiment: Inotropic response in electrically driven left atrium from reserpine-treated guinea pig without ADA at the concentration of 10 e-5 M; assay type: functional, Cardiac atrium
How it was run: (§6)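 Control arm: electrically driven left atrium (1.5 Hz, 3-ms pulses, 0.5 g load) from guinea pigs given reserpine 2 mg/kg ip at 48 and 24 h, tyramine-unresponsive; no adenosine deaminase. Cumulative additions after 90 min equilibration, 5 min per concentration. Isometric developed tension, % over control; six assays from six experiments.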

Cavia porcellus [17] = organism: Cavia porcellus; experiment: Effect on frequency rate of spontaneously beating atria from reserpine treated guinea pigs at the concentration of 10 e-3 M; assay type: functional
Cavia porcellus [18] = organism: Cavia porcellus; experiment: Inotropic effect in electrically driven left atrium from reserpine-treated guinea pig without 8-phenyl theophylline at the concentration of 5 x 10 e-5 M; assay type: functional, Cardiac atrium; how it was run: as §3
Cavia porcellus [19] = organism: Cavia porcellus; experiment: Inotropic response in electrically driven left atrium from reserpine-treated guinea pig without VER at the concentration of 2 x 10 e-3 M; assay type: functional, Cardiac atrium; how it was run: as §4
Cavia porcellus [20] = organism: Cavia porcellus; experiment: Inotropic response in electrically driven left atrium from reserpine-treated guinea pig without VER at the concentration of 5 x 10 e-4 M; assay type: functional, Cardiac atrium; how it was run: as §4
Cavia porcellus [21] = organism: Cavia porcellus; experiment: Inotropic response in electrically driven left atrium from reserpine-treated guinea pig with VER (10 e-7) at the concentration of 10 e-3 M; assay type: functional, Cardiac atrium; how it was run: as §1
Cavia porcellus [22] = organism: Cavia porcellus; experiment: Inotropic effect in electrically driven left atrium from reserpine-treated guinea pig without 8-phenyl theophylline at the concentration of 5 x 10 e-4 M; assay type: functional, Cardiac atrium; how it was run: as §3
Cavia porcellus [23] = organism: Cavia porcellus; experiment: Effect on contractile force of spontaneously beating atria from reserpine treated guinea pigs at the concentration of 5x 10 e-4 M; assay type: functional
Cavia porcellus [24] = organism: Cavia porcellus; experiment: Inotropic effect in electrically driven left atrium from reserpine-treated guinea pig at the concentration of 10 e-4 M; assay type: functional, Cardiac atrium; how it was run: as §5
Cavia porcellus [25] = organism: Cavia porcellus; experiment: Inotropic response in electrically driven left atrium from reserpine-treated guinea pig without VER at the concentration of 10 e-5 M; assay type: functional, Cardiac atrium; how it was run: as §4
Cavia porcellus [26] = organism: Cavia porcellus; experiment: Effect on contractile force of spontaneously beating atria from reserpine treated guinea pigs at the concentration of 2 x 10 e-3 M; assay type: functional
Cavia porcellus [27] = organism: Cavia porcellus; experiment: Inotropic effect in electrically driven left atrium from reserpine-treated guinea pig without 8-phenyl theophylline at the concentration of 10 e-4 M; assay type: functional, Cardiac atrium; how it was run: as §3
Cavia porcellus [28] = organism: Cavia porcellus; experiment: Inotropic response in electrically driven left atrium from reserpine-treated guinea pig without ADA at the concentration of 10 e-4 M; assay type: functional, Cardiac atrium; how it was run: as §6
Cavia porcellus [29] = organism: Cavia porcellus; experiment: Inotropic response in electrically driven left atrium from reserpine-treated guinea pig with VER (10 e-7) at the concentration of 10 e-4 M; assay type: functional, Cardiac atrium; how it was run: as §1
Cavia porcellus [30] = organism: Cavia porcellus; experiment: Inotropic response in electrically driven left atrium from reserpine-treated guinea pig without ADA at the concentration of 10 e-3 M; assay type: functional, Cardiac atrium; how it was run: as §6
Cavia porcellus [31] = organism: Cavia porcellus; experiment: Inotropic response in electrically driven left atrium from reserpine-treated guinea pig with VER (10 e-7) at the concentration of 10 e-5 M; assay type: functional, Cardiac atrium; how it was run: as §1
Cavia porcellus [32] = organism: Cavia porcellus; experiment: Inotropic response in electrically driven left atrium from reserpine-treated guinea pig with ADA (2 units/ml) at the concentration of 5 x 10 e-4 M; assay type: functional, Cardiac atrium; how it was run: as §2
Cavia porcellus [33] = organism: Cavia porcellus; experiment: Effect on contractile force of spontaneously beating atria from reserpine treated guinea pigs at the concentration of 10 e-3 M; assay type: functional
[34] = Logarithm of the sum of contributions of each atom to the total lipophilicity of the molecule; assay type: physicochemical; conditions: octanol/water
Cavia porcellus [35] = organism: Cavia porcellus; experiment: Inotropic response in electrically driven left atrium from reserpine-treated guinea pig without ADA at the concentration of 5 x 10 e-5 M; assay type: functional, Cardiac atrium; how it was run: as §6
Cavia porcellus [36] = organism: Cavia porcellus; experiment: Inotropic effect in electrically driven left atrium from reserpine-treated guinea pig at the concentration of 5 x 10 e-4 M; assay type: functional, Cardiac atrium; how it was run: as §5

Structure (SMILES)	Increase (Cavia porcellus [1]) [%]	Increase (Cavia porcellus [2]) [%]	Increase (Cavia porcellus [3])	Increase (Cavia porcellus [4]) [%]	Increase (Cavia porcellus [5]) [%]	Increase (Cavia porcellus [6]) [%]	Increase (Cavia porcellus [7]) [%]	Increase (Cavia porcellus [8]) [%]	Increase (Cavia porcellus [9]) [%]	Increase (Cavia porcellus [10]) [%]	Increase (Cavia porcellus [11]) [%]	Increase (Cavia porcellus [12]) [%]	Increase (Cavia porcellus [13]) [%]	Increase (Cavia porcellus [14]) [%]	Increase (Cavia porcellus [15]) [%]	Increase (Cavia porcellus [16]) [%]	Increase (Cavia porcellus [17]) [%]	Increase (Cavia porcellus [18]) [%]	Increase (Cavia porcellus [19]) [%]	Increase (Cavia porcellus [20]) [%]	further results
CC1CC(=O)c2ccc(O)nc2C1 (configuration not stated)	43.8	9.12	2.63% and 3.21%	56.72	45.89	20.63	48.86	4.64	19.17	5.52	3.29	26.44	13.45	4.28	28.89	15.78	19.68	18.83	75.51	31.4	Increase (Cavia porcellus [21]): 23.78%; Increase (Cavia porcellus [22]): 38.88%; Increase (Cavia porcellus [23]): 39.48%; Increase (Cavia porcellus [24]): 26.62%; Increase (Cavia porcellus [25]): 5.76%; Increase (Cavia porcellus [26]): 80.98%; Increase (Cavia porcellus [27]): 24.77%; Increase (Cavia porcellus [28]): 27.6%; Increase (Cavia porcellus [29]): 2.43%; Increase (Cavia porcellus [30]): 46.19%; Increase (Cavia porcellus [31]): -0.32%; Increase (Cavia porcellus [32]): 14.35%; Increase (Cavia porcellus [33]): 46.09%; logP [34]: 0.45; Increase (Cavia porcellus [35]): 25%; Increase (Cavia porcellus [36]): 37.23%
CC(=O)c1cc(C#N)c(O)nc1C	88.84	10.08	0.23% and 1.35%	56.71	77.46	37.93	58.73	12.62	25.17	8.32	6.62	22.98	11.61	13.9	35.57	5.26	21.93	17.81	94.47	62.96	Increase (Cavia porcellus [21]): 66.4%; Increase (Cavia porcellus [22]): 48.18%; Increase (Cavia porcellus [23]): 57.22%; Increase (Cavia porcellus [24]): 38.06%; Increase (Cavia porcellus [25]): 18.83%; Increase (Cavia porcellus [26]): 64.11%; Increase (Cavia porcellus [27]): 28.87%; Increase (Cavia porcellus [28]): 12.61%; Increase (Cavia porcellus [29]): 28.47%; Increase (Cavia porcellus [30]): 42.05%; Increase (Cavia porcellus [31]): 12.63%; Increase (Cavia porcellus [32]): 20.37%; Increase (Cavia porcellus [33]): 65.35%; logP [34]: -0.1; Increase (Cavia porcellus [35]): 13.32%; Increase (Cavia porcellus [36]): 48.67%
